Active and inactive are the calls of the source.
Tests used:
[1] = Metabolic stability in human liver microsomes assessed as compound remaining after 10 mins; assay type: ADME; conditions: liver microsomes, read-out: Stability
How it was run: (§1)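 Compound incubated 10 min with liver microsomes of the stated species; amount of parent remaining reported as percent.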

[2] = Oral bioavailability in rat at 10 mg/kg; assay type: ADME, organism-based; conditions: in vivo
How it was run: (§2)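 Oral dosing at 10 mg/kg as a solution of the sodium salt in 20% HPβCD, n = 4 animals per group.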

Rattus norvegicus [3] = assay: Reversal of complete freund's adjuvant-induced thermal hypersensitivity in po dosed Sprague-Dawley rat measured at 100 mins; assay type: functional
How it was run: (§3)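 Male Sprague−Dawley rats (195−350 g), intraplantar CFA (100 μL, 1:1 CFA:saline) with testing 24 h later, or carrageenan-λ (200 μL, 10 mg/mL) with testing 3 h later. Radiant heat withdrawal latency, 10−15 s baseline, 20 s cutoff; rats with ≥25% latency drop kept. Oral dosing at 2.5 mL/kg. Percent reversal = (treatment − post)/(pre − post) × 100, scored blind.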

Rattus norvegicus [4] = assay: Reversal of complete freund's adjuvant-induced thermal hypersensitivity in po dosed Sprague-Dawley rat assessed as plasma concentration required to reach ED50 measured at 100 mins; assay type: functional
How it was run: (§4)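 Rats dosed orally 100 min before radiant-heat testing. For CFA, plasma taken right after behavioural testing; for carrageenan, taken from a separate group dosed identically. Blood collected on lithium heparin and centrifuged, plasma stored at −80 °C. Plasma levels matching ED50 and ED80 (EC50/EC80) computed from the dose−response data.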

Rattus norvegicus [5] = assay: Reversal of complete freund's adjuvant-induced thermal hypersensitivity in po dosed Sprague-Dawley rat assessed as plasma concentration required to reach ED80 measured at 100 mins; assay type: functional; how it was run: as §4
[6] = target: Transient receptor potential cation channel subfamily M member 8 (Homo sapiens) (UniProt Q7Z2W7); assay: Effect on TRPM8 (unknown origin)
Transient receptor potential cation channel subfamily M member 8 (Homo sapiens), sequence (Q7Z2W7 whole entry, looked up): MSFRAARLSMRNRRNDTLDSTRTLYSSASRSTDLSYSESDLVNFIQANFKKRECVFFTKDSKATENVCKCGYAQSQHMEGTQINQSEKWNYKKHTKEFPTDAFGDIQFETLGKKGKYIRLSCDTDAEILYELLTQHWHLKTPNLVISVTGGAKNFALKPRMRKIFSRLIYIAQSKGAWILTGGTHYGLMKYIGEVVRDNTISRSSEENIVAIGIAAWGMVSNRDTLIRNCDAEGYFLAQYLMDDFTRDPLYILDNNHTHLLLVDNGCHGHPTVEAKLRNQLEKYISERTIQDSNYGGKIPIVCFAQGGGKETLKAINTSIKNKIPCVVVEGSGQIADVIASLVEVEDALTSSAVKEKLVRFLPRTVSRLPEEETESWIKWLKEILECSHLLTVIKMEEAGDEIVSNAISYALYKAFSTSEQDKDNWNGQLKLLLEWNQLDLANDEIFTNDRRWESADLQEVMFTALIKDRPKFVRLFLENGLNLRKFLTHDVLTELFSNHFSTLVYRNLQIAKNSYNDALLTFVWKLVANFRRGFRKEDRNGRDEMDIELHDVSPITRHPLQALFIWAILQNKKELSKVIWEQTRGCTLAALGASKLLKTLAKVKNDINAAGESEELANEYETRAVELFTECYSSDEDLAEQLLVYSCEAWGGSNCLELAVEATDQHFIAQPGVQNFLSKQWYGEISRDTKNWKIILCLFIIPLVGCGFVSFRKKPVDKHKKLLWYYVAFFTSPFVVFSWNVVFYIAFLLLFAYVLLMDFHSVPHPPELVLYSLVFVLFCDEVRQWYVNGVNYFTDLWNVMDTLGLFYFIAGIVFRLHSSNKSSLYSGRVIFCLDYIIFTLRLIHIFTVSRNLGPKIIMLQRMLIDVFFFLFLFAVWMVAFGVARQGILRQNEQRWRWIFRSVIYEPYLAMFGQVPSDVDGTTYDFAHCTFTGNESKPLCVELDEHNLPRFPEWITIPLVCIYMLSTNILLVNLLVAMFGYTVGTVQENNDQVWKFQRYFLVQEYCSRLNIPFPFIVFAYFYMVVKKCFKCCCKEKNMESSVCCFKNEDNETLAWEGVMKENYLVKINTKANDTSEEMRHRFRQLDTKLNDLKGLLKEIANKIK

[7] = target: T1, Transient receptor potential cation channel subfamily V member 2 (Homo sapiens) (UniProt Q9Y5S1); assay: Effect on TRPV2 (unknown origin)
T1 sequence (whole entry): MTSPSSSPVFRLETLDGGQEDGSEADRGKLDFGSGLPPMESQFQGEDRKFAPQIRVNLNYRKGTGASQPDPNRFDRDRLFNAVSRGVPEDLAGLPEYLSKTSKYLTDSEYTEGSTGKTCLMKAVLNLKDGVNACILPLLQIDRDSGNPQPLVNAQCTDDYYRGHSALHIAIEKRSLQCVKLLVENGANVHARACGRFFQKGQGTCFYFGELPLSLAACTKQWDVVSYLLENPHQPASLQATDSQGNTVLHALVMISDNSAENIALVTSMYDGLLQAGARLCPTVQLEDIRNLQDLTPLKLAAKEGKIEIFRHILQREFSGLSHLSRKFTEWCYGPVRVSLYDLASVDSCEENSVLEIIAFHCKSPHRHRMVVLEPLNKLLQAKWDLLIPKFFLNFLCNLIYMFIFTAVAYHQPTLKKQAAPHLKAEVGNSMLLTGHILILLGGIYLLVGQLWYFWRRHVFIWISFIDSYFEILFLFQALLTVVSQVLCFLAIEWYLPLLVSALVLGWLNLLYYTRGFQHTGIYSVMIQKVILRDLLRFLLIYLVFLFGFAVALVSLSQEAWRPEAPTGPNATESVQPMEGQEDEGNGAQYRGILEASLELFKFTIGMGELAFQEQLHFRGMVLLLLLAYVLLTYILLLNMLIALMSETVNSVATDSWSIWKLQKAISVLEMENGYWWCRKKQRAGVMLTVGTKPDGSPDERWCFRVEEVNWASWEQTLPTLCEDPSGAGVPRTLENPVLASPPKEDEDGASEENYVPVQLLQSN

Rattus norvegicus [8] = assay: Reversal of carrageenan-induced thermal hypersensitivity in po dosed Sprague-Dawley rat measured at 100 mins; assay type: functional; how it was run: as §3
Rattus norvegicus [9] = assay: Reversal of carrageenan-induced thermal hypersensitivity in po dosed Sprague-Dawley rat assessed as plasma concentration required to reach ED50 measured at 100 mins; assay type: functional; how it was run: as §4
[10] = Metabolic stability in monkey liver microsomes assessed as compound remaining after 10 mins; assay type: ADME, Macaca mulatta; conditions: rhesus monkey, read-out: Stability; how it was run: as §1
[11] = Volume of distribution at steady state in dog at 2 mg/kg, iv; assay type: ADME, organism-based, Canis lupus familiaris; set-up: dose 2 mg/kg, route intravenous; conditions: in vivo, read-out: Vdss
How it was run: (§5)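 Intravenous dosing at 2 mg/kg as a solution of the sodium salt in 20% HPβCD, n = 4 animals per group. Vss derived from the plasma pharmacokinetic profile.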

[12] = Volume of distribution at steady state in mouse at 2 mg/kg, iv; assay type: ADME, organism-based; set-up: dose 2 mg/kg, route intravenous; conditions: in vivo, read-out: Vdss; how it was run: as §5
[13] = Half life in rat at 2 mg/kg, iv; assay type: ADME, organism-based; set-up: dose 2 mg/kg, route intravenous; conditions: in vivo
How it was run: (§6)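 Intravenous dosing at 2 mg/kg as a solution of the sodium salt in 20% HPβCD, n = 4 animals per group.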

[14] = Half life in dog at 2 mg/kg, iv; assay type: ADME, organism-based, Canis lupus familiaris; set-up: dose 2 mg/kg, route intravenous; conditions: in vivo; how it was run: as §6
[15] = Cmax in rat at 10 mg/kg, po; assay type: ADME, organism-based; set-up: dose 10 mg/kg, route oral; conditions: in vivo; how it was run: as §2
[16] = AUC in rat at 10 mg/kg, po; assay type: ADME, organism-based; set-up: dose 10 mg/kg, route oral; conditions: plasma; how it was run: as §2
[17] = Half life in dog at 10 mg/kg, po; assay type: ADME, organism-based, Canis lupus familiaris; set-up: dose 10 mg/kg, route oral; conditions: in vivo; how it was run: as §2
[18] = Oral bioavailability in mouse at 10 mg/kg; assay type: ADME, organism-based; conditions: in vivo; how it was run: as §2
Cytochrome P450 3A4 = Cytochrome P450 3A4 (Homo sapiens, UniProt P08684); assay: Inhibition of CYP3A4 in human liver microsomes; assay type: ADME
Cytochrome P450 3A4, sequence (P08684 whole entry): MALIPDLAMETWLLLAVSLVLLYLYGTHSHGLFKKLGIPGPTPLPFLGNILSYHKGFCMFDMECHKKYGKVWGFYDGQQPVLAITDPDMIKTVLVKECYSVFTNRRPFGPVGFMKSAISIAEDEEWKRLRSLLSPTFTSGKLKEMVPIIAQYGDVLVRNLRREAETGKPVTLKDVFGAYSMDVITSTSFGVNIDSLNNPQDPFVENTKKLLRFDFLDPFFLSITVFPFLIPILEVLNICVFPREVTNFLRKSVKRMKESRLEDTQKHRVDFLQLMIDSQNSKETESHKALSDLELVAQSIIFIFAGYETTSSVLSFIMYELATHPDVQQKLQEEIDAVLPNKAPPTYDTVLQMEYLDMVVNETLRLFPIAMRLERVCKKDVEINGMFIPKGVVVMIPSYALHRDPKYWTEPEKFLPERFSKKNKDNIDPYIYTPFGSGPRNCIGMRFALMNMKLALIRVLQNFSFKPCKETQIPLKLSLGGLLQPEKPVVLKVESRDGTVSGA

Cytochrome P450 1A2 = target: T2, Cytochrome P450 1A2 (Homo sapiens, UniProt P05177); assay: Inhibition of CYP1A2 in human liver microsomes; assay type: ADME
T2 sequence (P05177 whole entry): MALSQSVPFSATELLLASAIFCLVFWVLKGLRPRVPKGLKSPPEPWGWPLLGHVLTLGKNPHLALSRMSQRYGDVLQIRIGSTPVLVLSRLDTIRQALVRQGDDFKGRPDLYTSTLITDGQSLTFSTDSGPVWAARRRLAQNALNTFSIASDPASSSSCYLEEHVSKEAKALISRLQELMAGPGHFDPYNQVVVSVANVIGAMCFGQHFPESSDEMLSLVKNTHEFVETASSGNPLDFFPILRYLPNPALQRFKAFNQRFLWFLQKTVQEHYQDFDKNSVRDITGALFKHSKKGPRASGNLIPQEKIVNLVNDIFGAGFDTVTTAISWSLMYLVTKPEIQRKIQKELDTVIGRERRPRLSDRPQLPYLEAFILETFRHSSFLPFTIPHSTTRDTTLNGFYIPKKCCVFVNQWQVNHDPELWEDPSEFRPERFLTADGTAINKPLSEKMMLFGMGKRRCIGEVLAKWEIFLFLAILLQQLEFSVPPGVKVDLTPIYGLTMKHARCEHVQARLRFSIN

[19] = target: Voltage-gated inwardly rectifying potassium channel KCNH2 (Homo sapiens, UniProt Q12809); assay: Displacement of [3H]-astemizole from recombinant human ERG at 10 uM
Voltage-gated inwardly rectifying potassium channel KCNH2, sequence (Q12809 whole entry): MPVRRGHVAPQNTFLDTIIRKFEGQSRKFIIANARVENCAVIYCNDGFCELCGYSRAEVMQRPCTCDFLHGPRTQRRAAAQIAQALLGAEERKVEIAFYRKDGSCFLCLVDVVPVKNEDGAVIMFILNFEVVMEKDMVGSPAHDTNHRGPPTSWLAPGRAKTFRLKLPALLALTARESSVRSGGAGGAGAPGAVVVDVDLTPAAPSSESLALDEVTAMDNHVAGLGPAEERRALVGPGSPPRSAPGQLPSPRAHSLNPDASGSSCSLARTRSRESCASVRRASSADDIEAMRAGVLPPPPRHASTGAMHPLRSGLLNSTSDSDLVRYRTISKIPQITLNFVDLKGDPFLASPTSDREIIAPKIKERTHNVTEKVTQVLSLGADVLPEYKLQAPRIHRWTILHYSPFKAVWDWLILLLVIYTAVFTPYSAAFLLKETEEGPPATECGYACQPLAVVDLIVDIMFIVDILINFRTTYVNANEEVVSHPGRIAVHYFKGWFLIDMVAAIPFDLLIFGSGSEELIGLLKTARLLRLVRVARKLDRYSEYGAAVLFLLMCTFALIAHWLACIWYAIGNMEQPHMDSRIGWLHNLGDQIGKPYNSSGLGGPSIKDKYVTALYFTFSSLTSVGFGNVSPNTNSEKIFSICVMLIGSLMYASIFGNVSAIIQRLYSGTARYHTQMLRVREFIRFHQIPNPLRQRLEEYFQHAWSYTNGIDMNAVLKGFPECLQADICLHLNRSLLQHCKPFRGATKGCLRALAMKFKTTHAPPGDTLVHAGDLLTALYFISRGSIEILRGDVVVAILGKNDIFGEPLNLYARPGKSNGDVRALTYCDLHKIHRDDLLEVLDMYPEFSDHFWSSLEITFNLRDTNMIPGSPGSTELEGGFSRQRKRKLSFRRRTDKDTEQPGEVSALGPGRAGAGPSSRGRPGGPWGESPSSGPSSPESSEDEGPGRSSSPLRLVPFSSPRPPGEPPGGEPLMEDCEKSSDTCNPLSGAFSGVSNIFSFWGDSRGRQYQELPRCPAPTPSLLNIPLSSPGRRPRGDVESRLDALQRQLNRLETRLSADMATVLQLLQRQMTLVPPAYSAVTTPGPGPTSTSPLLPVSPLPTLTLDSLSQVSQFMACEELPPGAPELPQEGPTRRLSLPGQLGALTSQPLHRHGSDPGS

Rattus norvegicus [20] = assay: Toxicity in Sprague-Dawley rat assessed as increase in core body temperature at 100 mg/kg, po measured after 30 to 180 mins by rectal thermometer relative to vehicle-treated control; assay type: organism-based; set-up: dose 100 mg/kg, route oral; conditions: in vivo
How it was run: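 Male Sprague-Dawley rats, food deprived 18 h, given single oral dose 100 mg/kg or vehicle (HPβCD), n = 8 per group; core temperature taken by rectal thermometer over 3 h. Analysis by two-way repeated-measure ANOVA (vehicle vs compound) with Bonferroni post-tests.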

CC(C)(O)c1ccccc1-c1ccc2[nH]c(/C=C/c3ccc(C(F)(F)F)cc3)nc2c1
remaining at 10 min [1]: 100% | bioavailability [2]: 51% | ED50 (Rattus norvegicus [3]): 1.8 mg/kg | ED80 (Rattus norvegicus [3]): 7.8 mg/kg | Activity (Rattus norvegicus [4]): 41.9 ng/mL | Activity (Rattus norvegicus [5]): 270.8 ng/mL | Activity [6]: inactive | Activity [7]: inactive | ED50 (Rattus norvegicus [8]): 0.18 mg/kg | ED80 (Rattus norvegicus [8]): 0.48 mg/kg | Activity (Rattus norvegicus [9]): 3.8 ng/mL | remaining at 10 min [10]: 86% | Vd [11]: 2.7 L/kg | Vd [12]: 2.5 L/kg | half-life [13]: 3.4 h | half-life [14]: 1.1 h | Cmax [15]: 421 ng/mL | AUC [16]: 4200 ng·h/mL | half-life [17]: 1.4 h | bioavailability [18]: 83.3% | IC50 (Cytochrome P450 3A4): > 25 µM | IC50 (Cytochrome P450 1A2): > 25 µM | inhibition (INH) [19]: Not Active | Activity (Rattus norvegicus [20]): Non-toxic

— ChEMBL document CHEMBL3425511 (J Med Chem, 2015)
